Assay outcomes deposited in PubChem by The Scripps Research Institute Molecular Screening Center.
In the library only some 1.8% were active in any assay of this set; here they are far more common.
M5 antag = antagonists of human muscarinic M5 receptor (CHRM5); inhibition, % at 3 µM; CHO-hM5 cells, Fluo-8 calcium fluorescence, ACh EC80; P08912; 0.59% of 360,000 active;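 active = inhibition above a per-plate cutoff, the mean of that plate's test compounds plus 3 SD, cut at about 27% in these data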;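 also: 0% = acetylcholine EC80 with DMSO and 100% = DMSO without agonist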
Target sequence (P08912 whole entry, looked up): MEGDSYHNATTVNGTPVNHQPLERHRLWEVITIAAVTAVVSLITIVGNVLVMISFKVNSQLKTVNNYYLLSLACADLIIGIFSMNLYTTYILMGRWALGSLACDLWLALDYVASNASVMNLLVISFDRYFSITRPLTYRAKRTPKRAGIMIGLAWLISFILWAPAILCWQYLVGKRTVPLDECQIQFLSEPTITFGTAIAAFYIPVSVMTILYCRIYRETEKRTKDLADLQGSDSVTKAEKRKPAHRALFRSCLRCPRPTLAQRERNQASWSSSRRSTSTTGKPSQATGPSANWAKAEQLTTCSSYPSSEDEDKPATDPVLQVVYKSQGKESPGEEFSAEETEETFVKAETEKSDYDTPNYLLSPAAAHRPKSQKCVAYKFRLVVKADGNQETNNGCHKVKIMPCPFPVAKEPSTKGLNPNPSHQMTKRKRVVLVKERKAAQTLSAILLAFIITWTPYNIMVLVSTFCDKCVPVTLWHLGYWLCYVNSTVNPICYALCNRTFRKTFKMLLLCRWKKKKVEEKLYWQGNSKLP
M5 PAM = potentiates acetylcholine response at human M5 receptor | 0.3% of 360,000 active | CHO-K1 hM5, Fluo-8 calcium, ACh EC20 PAM; 0% = ACh EC20, 100% = ACh EC100 | P08912 | activation, % at 3 µM;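 active = activation above the run cutoff, the mean activation of all test compounds plus 3 SD, cut at about 18% in these data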
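Probe or stimulus: acetylcholine, EC20 level; Assay system: human M5 receptor in CHO-K1 cells; Schedule: compound preincubation 140 s before EC20 acetylcholine addition; Technique: intracellular calcium via Fluo-8 fluorescence; Dosing: single-point, 3 µM nominal; Read-out basis: percent activation from peak-over-basal fluorescence ratio, scaled EC20-to-EC100 acetylcholine; Repeats: one well per compound, no replicates.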
M5 ag = agonists of human muscarinic M5 receptor (CHRM5) | P08912 | CHO-K1 hM5 cells, Fluo-8 calcium fluorescence; 0% DMSO wells, 100% maximal acetylcholine response | activation, % at 3 µM | 0.19% of 360,000 active;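 active = activation above the run's mean over test compounds plus 3 SD, cut at about 23% in these data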;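 also: signal is peak over basal fluorescence ratio across the kinetic read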
CHRM4 agonist = CHRM4 agonism in calcium assay; P08173; 0.14% of 360,000 active; activation, % at 3 µM; CHO-K1 hM4/Gqi5, Fluo-8 calcium fluorescence; vehicle 0%, full acetylcholine response 100%;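 active = activation above the run mean over all test wells plus 3 SD, cut at about 32% in these data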;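 also: peak over basal fluorescence ratio per well then scaled between controls; 0% = DMSO wells and 100% = acetylcholine at EC100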
M4 PAM = CHRM4 positive allosteric modulation; P08173; CHO-K1 hM4/Gqi5, Fluo-8 calcium fluorescence, ACh EC20; 0% = ACh EC20, 100% = maximal ACh; activation, % at 3 µM; 0.4% of 360,000 active;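 active = activation above its plate's cutoff, the mean activation of sample wells plus 3 SD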
M4 antag = antagonists of human muscarinic M4 receptor (CHRM4) | CHO-hM4 cells, ACh EC80, Fluo-8 calcium fluorescence | AID 624125 | P08173 | 0.73% of 360,000 active | inhibition, % at 3 µM;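 active = inhibition above its plate's cutoff, the mean inhibition of sample wells plus 3 SD, cut at about 27% in these data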;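 also: 0% = acetylcholine EC80 with DMSO and 100% = DMSO without agonist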
The depositor's hits bear a star.

What do the screens show for `O=C1CC(c2ccccc2)CN1C(=O)c1cccnc1` (stereo not given)?
M5 antag: -5.0; M5 PAM: 18.7*; M5 ag: 2.3; CHRM4 agonist: 0.9; M4 PAM: 18.1; M4 antag: -4.6

How did CS(=O)(=O)c1ccc2nc(NC(=O)c3ccc(Cn4cc(Br)cn4)o3)sc2c1 do in these assays?
M5 antag: 27.7*; M5 PAM: -11.1; M5 ag: 1.8; CHRM4 agonist: 13.7; M4 PAM: -8.5; M4 antag: 5.2

What do the screens show for `Cc1cnc(NC(=O)c2ccncc2)s1`?
M5 antag: 0.9; M5 PAM: 8.7; M5 ag: -3.2; CHRM4 agonist: 0.3; M4 PAM: 1.9; M4 antag: -2.5

What do the screens show for `O=S(=O)(c1cccs1)N1CCN(c2ccnc3cc(Cl)ccc23)CC1`?
M5 antag: 6.1; M5 PAM: -20.1; M5 ag: -10.2; CHRM4 agonist: -1.2; M4 PAM: -17.4; M4 antag: 100.3*

Results for CN(C)C(=O)CNc1ccn2nc(-c3cccc(Cl)c3)cc2n1 ?
M5 antag: 6.7; M5 PAM: -4.6; M5 ag: -0.6; CHRM4 agonist: 1.2; M4 PAM: -0.8; M4 antag: 8.0

What do the screens show for `COc1ccccc1Cn1c(C)c(C(=O)NCc2ccc(C#N)cc2)sc1=O`?
M5 antag: 11.2; M5 PAM: -13.4; M5 ag: 27.9*; CHRM4 agonist: 36.7*; M4 PAM: -17.8; M4 antag: 19.6

What do the screens show for `CCc1nnc(NC(=O)c2ccc(S(=O)(=O)N(C)Cc3ccccc3)cc2)o1`?
M5 antag: 6.2; M5 PAM: 6.3; M5 ag: 1.2; CHRM4 agonist: 3.2; M4 PAM: 16.5*; M4 antag: -8.2

What do the screens show for `COc1ccc(NC(=O)COc2ccc(N(C)S(=O)(=O)c3ccc(Cl)cc3)cc2)cc1OC`?
M5 antag: 29.1*; M5 PAM: -34.1; M5 ag: 7.2; CHRM4 agonist: 19.8; M4 PAM: -8.8; M4 antag: 12.1

Results for NC(=O)C(CCCCN1CCCCC1)(c1ccccc1)c1ccccc1 ?
M5 antag: 14.6; M5 PAM: -21.4; M5 ag: -13.1; CHRM4 agonist: 0.2; M4 PAM: -9.4; M4 antag: 36.6*

What do the screens show for `Cc1nc(C)c(C(=O)OCC(=O)Nc2ccc(C)c(C)c2)s1`?
M5 antag: 4.5; M5 PAM: -12.8; M5 ag: 3.5; CHRM4 agonist: 11.6; M4 PAM: -6.4; M4 antag: -12.2

Results for Cc1nn(CC(=O)Nc2ccc(C(=O)N3CCCCC3)cc2)c(=O)c2ccccc12 ?
M5 antag: -0.3; M5 PAM: -5.4; M5 ag: -1.7; CHRM4 agonist: -0.3; M4 PAM: -0.9; M4 antag: 5.6

What do the screens show for `CCCCC1NC(C(=O)O)CS1` (stereo not given)?
M5 antag: 4.5; M5 PAM: -1.2; M5 ag: 1.9; CHRM4 agonist: 1.2; M4 PAM: -4.7; M4 antag: 6.6

How did CC1CCN(C(=O)COC(=O)c2ccc3ccccc3n2)CC1 do in these assays?
M5 antag: -4.3; M5 PAM: -4.9; M5 ag: 0.9; CHRM4 agonist: 0.0; M4 PAM: -2.0; M4 antag: 4.3

How did CC(=O)NNC(=S)NC(=O)C(c1ccccc1)c1ccccc1 do in these assays?
M5 antag: -4.2; M5 PAM: 9.0; M5 ag: 6.1; CHRM4 agonist: 16.3; M4 PAM: 5.3; M4 antag: 3.5

What do the screens show for `O=C(Nc1cccc(S(=O)(=O)N2CCCCC2)c1)c1ccccc1NS(=O)(=O)c1ccc(F)cc1`?
M5 antag: 41.1*; M5 PAM: -11.5; M5 ag: 5.5; CHRM4 agonist: 10.9; M4 PAM: 3.1; M4 antag: -1.2

Results for CN(C)CC/C=C1\c2cc(Cl)ccc2Sc2cc(F)c(F)cc21 ?
M5 antag: 99.2*; M5 PAM: -35.9; M5 ag: -19.9; CHRM4 agonist: 5.6; M4 PAM: -56.3; M4 antag: 98.2*

How did Cc1cccc(-n2ncc3c(N4CCCC4)ncnc32)c1 do in these assays?
M5 antag: 0.9; M5 PAM: -4.1; M5 ag: 1.0; CHRM4 agonist: 5.8; M4 PAM: 23.2*; M4 antag: -3.1

What do the screens show for `Cc1onc(-c2ccccc2Cl)c1C(=O)N1CCOC12CCCCC2`?
M5 antag: 4.2; M5 PAM: 13.6; M5 ag: 2.5; CHRM4 agonist: 1.6; M4 PAM: 19.0*; M4 antag: -17.0

Results for CC1(C)OC(=O)CC1C(=O)NCc1ccccc1 (stereo not given) ?
M5 antag: 7.3; M5 PAM: 25.5*; M5 ag: -3.6; CHRM4 agonist: 0.5; M4 PAM: -0.3; M4 antag: -7.4

How did O=C(Nc1cccc(C(=O)O)c1)/C(=C\c1ccccc1Cl)NC(=O)c1ccco1 do in these assays?
M5 antag: -3.0; M5 PAM: 2.2; M5 ag: -2.9; CHRM4 agonist: 2.7; M4 PAM: 21.0*; M4 antag: -0.4

How did COc1ccc(C(=O)NCc2ccc3[nH]c(C)cc3c2)cc1OC do in these assays?
M5 antag: 11.7; M5 PAM: 12.6; M5 ag: -1.8; CHRM4 agonist: 2.0; M4 PAM: -11.2; M4 antag: 1.9

How did O=c1/c(=C\c2ccc(O)cc2)sc2nc(-c3ccccc3)c(-c3ccccc3)n12 do in these assays?
M5 antag: 3.8; M5 PAM: 3.1; M5 ag: -0.8; CHRM4 agonist: -0.3; M4 PAM: -0.6; M4 antag: -6.5

Results for Cc1nnc(N2C(=O)C(=O)/C(=C(\O)c3ccc4c(c3)CC(C)O4)C2c2ccccc2)s1 (stereo not given) ?
M5 antag: 6.0; M5 PAM: 2.9; M5 ag: -3.1; CHRM4 agonist: -0.3; M4 PAM: 8.6; M4 antag: -8.2
